Measurements collected from several papers.
Each line is one published result; the experiments were not run side by side.
Target: Sodium-dependent dopamine transporter (SLC6A3, Homo sapiens, UniProt Q01959)

Compound | observed | action | method | cells | tested at | inhibition [%]
Fc1ccc(C(OCCN2CCN(CCCc3ccccc3)CC2)c2ccc(F)cc2)cc1 | transporter uptake | inhibitor |  | HEK293 | 1 µM | 98
CC(C)Cn1cnc2c(N)nc3ccccc3c21 | ligand displacement |  | radioligand |  | 10 µM | 25
Clc1ccc2c(C3CCN(CCc4c[nH]c5ccccc45)CC3)c[nH]c2c1 | ligand displacement |  | radioligand |  | 10 µM | 96
CN1CCN(c2ccnc(NCCc3ccccc3)n2)CC1 | cell-free assay |  |  |  | 10 µM | 98
CCN(CC)CCCC[C@H](NC(=O)[C@H](CC(C)C)NC(=O)[C@H](C)NC(=O)[C@H](Cc1ccccc1)NC(=O)c1ccc(C(C)(C)C)cc1)C(=O)N[C@@H](CO)C(=O)OC | ligand displacement |  | radioligand |  | 10 µM | 7
CCCCCCCCCCCC(=O)OC[C@@H](COP(=O)(O)OCCNC(=O)c1ccc(Cn2c(=O)[nH]c3c(N)nc(OCCOC)nc32)cc1)OC(=O)CCCCCCCCCCC | ligand displacement |  | radioligand |  | 10 µM | 64
CC(C)N1CCC[C@H]1CNC(=O)c1cn(C2CCCC2)c(=O)c2c1c1ccccc1n2C | ligand displacement |  | radioligand |  | 10 µM | 42
CN(CCN1CCC(OC(=O)Nc2ccccc2-c2ccccc2)CC1)C(=O)c1ccc(CN2CCC(C(N)=O)CC2)cc1 | ligand displacement |  | radioligand |  | 1 µM | -4
Cc1cc2c(-c3ccco3)cnc(N[C@H]3CCN(C)C[C@@H]3C(=O)NC3CCCCC3)c2[nH]c1=O | cell-free assay |  |  |  | 10 µM | 8.66
COc1ccc(S(=O)(=O)N2CCCCC2)cc1C | ligand displacement |  | radioligand |  | 10 µM | < 30
COCc1c(-c2cc3cc(C)cc(OC)c3s2)c2c(N)ncnn2c1CN1CCNC(=O)C1 | ligand displacement |  | radioligand |  | 10 µM | 35
